Results on 28 compounds are retold here after ChEMBL document CHEMBL5038677, “Identification and In Silico Binding Study of a Highly Potent DENV NS2B-NS3 Covalent Inhibitor” (ACS Med Chem Lett, 2022).

Usually inhibition stands for the drop in the measured response relative to a control, in per cent. In general, IC50 refers to the midpoint of a concentration-inhibition curve. A word on the Ki: it is the dissociation constant of the complex between target and ligand, obtained from inhibition or displacement.

Data set [1] deals with Genome polyprotein (dengue virus type 2) (UniProt P29990). In words: Inhibition of DENV NS2B-NS3 protease assessed as fluorescence emission using benzoyl-Nle-Lys-Arg-Arg-AMC as substrate at 150 nM preincubated with enzyme for 60 min followed by substrate addition and measured for 15 min by fluorimetric assay. The procedure, abridged: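 The substrate is cleaved to release fluorescent AMC, and fluorescence intensity is the read-out. Percent inhibition is taken from triplicate measurements at 150 nM compound.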

For data set [2], the target named is T1, Genome polyprotein (dengue virus type 2, UniProt P29990). As to the kind of experiment: Inhibition of DENV NS2B-NS3 protease assessed as fluorescence emission using benzoyl-Nle-Lys-Arg-Arg-AMC as substrate preincubated with enzyme for 60 min followed by substrate addition and measured for 15 min by fluorimetric assay. A digest of the protocol:
(§1)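 Fluorometric protease assay reading the fluorescence of product released from benzoyl-Nle-Lys-Arg-Arg-AMC cleavage, with aprotinin as a positive control. Percent inhibition was taken from triplicate measurements at 150 nM inhibitor. IC50 values were determined by a similar method for selected compounds.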

For data set [3], the target named is Genome polyprotein (dengue virus type 2) (UniProt P29990). As to the kind of experiment: Inhibition of DENV NS2B-NS3 protease assessed as fluorescence emission using benzoyl-Nle-Lys-Arg-Arg-AMC as substrate at 1.4 to 16.7 uM by fluorimetric assay. The settings on record: dose 1.4-16.7 µM, time min <=60, TDE = time-dependent effect.
For data set [4], the target named is T1, Genome polyprotein. In words: Inhibition of DENV2 NS2B-NS3 protease expressed in Escherichia coli assessed as fluorescence emission using Bz-nKRR-AMC as substrate by microplate reader assay. The procedure, abridged:
as §1

Data set [5] addresses Genome polyprotein (dengue virus type 2) (UniProt P29990). In words: Inhibition of DENV NS2B-NS3 protease assessed as inactivation constant using benzoyl-Nle-Lys-Arg-Arg-AMC as substrate incubated for 60 min by measuring fluorescence intensity. The procedure, abridged: (§2)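 Time-dependent inactivation of DENV NS2B-NS3 protease was followed by fluorescence from cleavage of benzoyl-Nle-Lys-Arg-Arg-AMC at several inhibitor concentrations. kobs values were obtained at each concentration and plotted against inhibitor concentration to derive kinact, Ki and the second-order rate constant kinact/Ki.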

The target of data set [6] is T1, Genome polyprotein. As to the kind of experiment: Binding affinity to DENV NS2B-NS3 protease assessed as inhibition constant using benzoyl-Nle-Lys-Arg-Arg-AMC as substrate incubated for 60 min by measuring fluorescence intensity. A digest of the protocol:
as §2

In data set [7] the target is Genome polyprotein (dengue virus type 2) (UniProt P29990). In words: Inhibition of DENV NS2B-NS3 protease assessed as ratio of Kinact/Ki using benzoyl-Nle-Lys-Arg-Arg-AMC as substrate incubated for 60 min by measuring fluorescence intensity. The procedure, abridged:
as §2

For data set [8], the system named is BHK-21. As to the kind of experiment: Cytotoxicity against DENV infected hamster BHK-21 cells assessed as cell survival rate at 5 uM incubated for 5 days measured by CCK-8 assay. The class given is toxicity, cell-based, Mesocricetus auratus. Conditions: bhk-21, 120 h, time 5 day. On the technique in general: Formazan colour is commonly taken as a measure of viable cells.

The subject of data set [9] is BHK-21. As to the kind of experiment: Cytoprotective activity against DENV infected hamster BHK-21 cells assessed as cell survival rate at 5 uM incubated for 5 days measured by CCK-8 assay. In kind it is functional, cell-based. The settings on record: Mesocricetus auratus, time 5.0 day. A digest of the protocol:
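BHK-21 cells are infected with DENV and treated with compound at 5 μM. Cell viability is read by CCK-8. Survival rate is compared against the virus-infection control.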

Calls of active or inactive are those of the source. The rule behind the calls is not given here.

In the case of `COc1ccc(C(=O)Oc2cc(N)n(S(=O)(=O)c3ccc(Oc4ccccc4)cc3)n2)cc1`, the inhibition in data set [1] amounted to 76.7%.

With `Nc1cc(OC(=O)c2ccc([N+](=O)[O-])cc2)nn1S(=O)(=O)c1ccc(Br)cc1`, the inhibition in data set [1] is 17.3%.

Regarding `CC(C)(C)c1ccc(S(=O)(=O)n2nc(OC(=O)c3ccc(-c4ccccc4)cc3)cc2N)cc1`, the inhibition in data set [1] turned out to be 59.8%.

For the compound `Nc1cc(OC(=O)c2ccc([N+](=O)[O-])cc2)nn1S(=O)(=O)c1ccc(Oc2ccccc2)cc1`, in [1], the inhibition came to 64.3%.

Consider `Nc1ccc(C(=O)Oc2cc(N)n(S(=O)(=O)c3ccc(Br)cc3)n2)cc1`, for which the inhibition in [1] was determined as 100%. The IC50 in data set [2] was 74 nM.

Turning to `Nc1cc(OC(=O)c2ccc(-c3ccccc3)cc2)nn1S(=O)(=O)c1ccc(C(F)(F)F)cc1`, in [1], the inhibition is 41.2%.

Turning to `Nc1ccc(C(=O)Oc2cc(N)n(S(=O)(=O)c3ccc(Oc4ccccc4)cc3)n2)cc1`, in data set [1], the inhibition is 100%. Moreover, the IC50 in data set [2] was 9 nM.

Take `CC(C)(C)c1ccc(S(=O)(=O)n2nc(OC(=O)c3ccc(N)cc3)cc2N)cc1`: the inhibition in data set [1] came to 88.1%.

In the case of `CCOc1ccc(S(=O)(=O)n2nc(OC(=O)c3ccc(N)cc3)cc2N)cc1`, in [1], the inhibition turned out to be 71.9%.

Consider `Nc1cc(OC(=O)c2ccc(-c3ccccc3)cc2)nn1S(=O)(=O)c1ccc(Oc2ccccc2)cc1`, for which, in data set [1], the inhibition was 95%.

`CCOc1ccc(S(=O)(=O)n2nc(OC(=O)c3ccc(OC)cc3)cc2N)cc1`: in data set [1], the inhibition stood at 43.6%.

As for `Nc1ccc(C(=O)Oc2cc(N)n(S(=O)(=O)c3ccccc3)n2)cc1`, the inhibition in data set [1] amounted to 76.4%.

Regarding `COc1ccc(S(=O)(=O)n2nc(OC(=O)c3ccc(-c4ccccc4)cc3)cc2N)cc1`, the inhibition in [1] is 59.7%; in data set [3] it was “Tde”. The IC50 in [4] and in data set [2] was 500 nM each time. Further, the Kinact in data set [5] was 1.13 10^-3/s. The Ki in data set [6] turned out to be 7250 nM. In addition, the Ratio in [7] was 156.

For the compound `Nc1cc(OC(=O)c2ccc(-c3ccccc3)cc2)nn1S(=O)(=O)c1ccccc1`, the inhibition in data set [1] was determined as 100%. Also, the IC50 in data set [2] came to 12 nM.

`Nc1cc(OC(=O)c2ccc([N+](=O)[O-])cc2)nn1S(=O)(=O)c1ccc(C(F)(F)F)cc1`: in data set [1], the inhibition was 22%.

For `Nc1ccc(C(=O)Oc2cc(N)n(S(=O)(=O)c3ccc(F)cc3)n2)cc1`, the inhibition in data set [1] came out at 87.8%.

As to `COc1ccc(C(=O)Oc2cc(N)n(S(=O)(=O)c3ccc(C(F)(F)F)cc3)n2)cc1`, the inhibition in data set [1] was found to be 16.1%.

Consider `CC(C)(C)c1ccc(S(=O)(=O)n2nc(OC(=O)c3ccc([N+](=O)[O-])cc3)cc2N)cc1`, for which the inhibition in data set [1] is 20.4%.

Regarding `CCOc1ccc(S(=O)(=O)n2nc(OC(=O)c3ccc(C)cc3)cc2N)cc1`, the inhibition in data set [1] is 42.1%.

For the compound `Cc1ccc(C(=O)Oc2cc(N)n(S(=O)(=O)c3ccc(C(F)(F)F)cc3)n2)cc1`, the inhibition in [1] stood at 19.3%.

For `Cc1ccc(C(=O)Oc2cc(N)n(S(=O)(=O)c3ccc(Oc4ccccc4)cc3)n2)cc1`, the inhibition in [1] worked out at 81%.

For the compound `CCOc1ccc(S(=O)(=O)n2nc(OC(=O)c3ccc(-c4ccccc4)cc3)cc2N)cc1`, the Activity result in data set [8] was “Non-Toxic”. The inhibition in data set [1] is 100%; in data set [3], “Tde”. Also, the Kinact in [5] was 1.05 10^-3/s. Further, the Ki in [6] turned out to be 665 nM. The result in data set [9] was Active. For the same compound, the IC50 in data set [2] came to 6 nM. In [7], the Ratio is 1580.

Regarding `Nc1cc(OC(=O)c2ccc([N+](=O)[O-])cc2)nn1S(=O)(=O)c1ccccc1`, the inhibition in data set [1] amounted to 27.3%.

For `CCOc1ccc(S(=O)(=O)n2nc(OC(=O)c3ccc([N+](=O)[O-])cc3)cc2N)cc1`, the inhibition in data set [1] is 32.6%.

As for `Nc1ccc(C(=O)Oc2cc(N)n(S(=O)(=O)c3ccc(Cl)cc3)n2)cc1`, the inhibition in [1] amounted to 85.6%.

`COc1ccc(S(=O)(=O)n2nc(OC(=O)c3ccc(N)cc3)cc2N)cc1`: the inhibition in [1] stood at 68.5%.

For `Nc1ccc(C(=O)Oc2cc(N)n(S(=O)(=O)c3ccc(C(F)(F)F)cc3)n2)cc1`, the inhibition in [1] turned out to be 52.6%.

For `Nc1cc(OC(=O)c2ccc([N+](=O)[O-])cc2)nn1S(=O)(=O)c1ccc(Cl)cc1`, the inhibition in data set [1] was determined as 13.2%.
